Drawing on ChEMBL document CHEMBL1150432 (J Med Chem, 2008), this text covers Ki, IC50 and Activity for 33 compounds.

Assay [1] deals with 5-hydroxytryptamine receptor 1D (Homo sapiens, UniProt P28221). As to the kind of experiment: Displacement of [3H]5-hydroxytryptamine from human cloned 5HT1D receptor expressed in CHOK1 cells by liquid scintillation counting. In kind it is cell-based, CHO-K1. In short, it runs like this: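 Membranes from CHO-K1 cells expressing cloned human 5-HT1D were purchased. Stopped by filtration over GF/B filters and counted by liquid scintillation. Ki derived from IC50 by Cheng-Prusoff. Each value is the mean of more than two runs done in duplicate or triplicate.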
5-hydroxytryptamine receptor 1D, sequence (P28221 whole entry): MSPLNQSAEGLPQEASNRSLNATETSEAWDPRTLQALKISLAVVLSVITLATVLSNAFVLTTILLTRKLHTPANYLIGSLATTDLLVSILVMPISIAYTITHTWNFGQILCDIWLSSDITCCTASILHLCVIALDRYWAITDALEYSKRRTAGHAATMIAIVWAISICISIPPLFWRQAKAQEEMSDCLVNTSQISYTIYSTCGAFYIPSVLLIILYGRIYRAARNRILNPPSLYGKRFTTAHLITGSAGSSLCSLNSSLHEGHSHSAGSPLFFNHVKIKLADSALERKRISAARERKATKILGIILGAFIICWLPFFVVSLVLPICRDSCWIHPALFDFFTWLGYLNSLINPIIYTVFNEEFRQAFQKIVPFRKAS
A general note: Displacement assays read how much labelled ligand stays bound in the presence of the test substance.

Assay [2] deals with 5-hydroxytryptamine receptor 1B (Homo sapiens, UniProt P28222). The assay can be described thus: Displacement of [3H]5-hydroxytryptamine from human cloned 5HT1B receptor expressed in CHOK1 cells by liquid scintillation counting. In kind it is cell-based, CHO-K1.
5-hydroxytryptamine receptor 1B, sequence (P28222 whole entry): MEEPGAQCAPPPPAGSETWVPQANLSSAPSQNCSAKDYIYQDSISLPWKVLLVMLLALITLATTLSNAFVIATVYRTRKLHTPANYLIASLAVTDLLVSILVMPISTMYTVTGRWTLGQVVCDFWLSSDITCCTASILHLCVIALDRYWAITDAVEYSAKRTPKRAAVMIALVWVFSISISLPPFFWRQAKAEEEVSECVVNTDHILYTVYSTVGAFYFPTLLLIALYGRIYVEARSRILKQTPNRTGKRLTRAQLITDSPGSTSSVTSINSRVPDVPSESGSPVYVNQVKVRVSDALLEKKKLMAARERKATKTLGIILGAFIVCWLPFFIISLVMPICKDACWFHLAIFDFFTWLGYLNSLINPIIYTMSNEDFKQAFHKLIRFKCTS
A short description of assay [3]: Displacement of [3H]5-hydroxytryptamine from rhesus monkey cloned 5HT1F receptor expressed in African green monkey COS7 cells by liquid scintillation counting. The assay is classed as cell-based, Macaca mulatta. The conditions noted are these: cos-7. The method, boiled down:
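Rhesus monkey 5-HT1F cloned by PCR into pcDNA3.1 and transiently transfected into COS-7 cells. Membranes prepared by homogenization in 50 mM Tris-HCl, 5 mM EDTA, pH 7.4. Filtered over GF/B and counted by liquid scintillation. Ki calculated via Cheng-Prusoff. Mean of more than two runs in duplicate or triplicate.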

Assay [4] deals with T1, 5-hydroxytryptamine receptor 1A (Homo sapiens, UniProt P08908).
T1 sequence (P08908 whole entry): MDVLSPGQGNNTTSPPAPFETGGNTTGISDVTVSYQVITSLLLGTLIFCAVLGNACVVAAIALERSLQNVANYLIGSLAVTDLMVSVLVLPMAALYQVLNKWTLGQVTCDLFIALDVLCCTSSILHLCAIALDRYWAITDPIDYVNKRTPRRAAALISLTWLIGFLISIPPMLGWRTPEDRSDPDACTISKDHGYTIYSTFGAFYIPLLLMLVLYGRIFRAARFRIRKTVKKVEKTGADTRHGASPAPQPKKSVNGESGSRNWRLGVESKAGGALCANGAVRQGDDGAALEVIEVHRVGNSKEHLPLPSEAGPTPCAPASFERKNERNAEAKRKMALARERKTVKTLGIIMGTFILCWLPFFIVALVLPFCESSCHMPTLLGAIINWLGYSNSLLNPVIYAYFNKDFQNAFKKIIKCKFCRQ
As to the kind of experiment: Binding affinity to 5HT1A receptor.

Assay [5] is described as follows: Displacement of [3H]5-hydroxytryptamine from human cloned 5HT1D receptor expressed in CHOK1 cells by liquid scintillation counting. The conditions noted are these: cho-k1.
Assay [6] has as its target 5-hydroxytryptamine receptor 1B (Oryctolagus cuniculus) (UniProt P49144). The assay can be described thus: Agonist activity at rabbit 5HT1B receptor assessed as induction of saphenous vein contraction at 30 uM after 5 mins. The assay is classed as functional, tissue-based.
Assay [7] shares this target. As to the kind of experiment: Antagonist activity at rabbit 5HT1B receptor assessed as inhibition of sumatriptan-induced saphenous vein contraction at 30 uM. Details: scale not given: the % may be the effect or the level left. In kind it is functional, tissue-based.

5-hydroxytryptamine receptor 1B (Oryctolagus cuniculus), sequence (P49144 whole entry): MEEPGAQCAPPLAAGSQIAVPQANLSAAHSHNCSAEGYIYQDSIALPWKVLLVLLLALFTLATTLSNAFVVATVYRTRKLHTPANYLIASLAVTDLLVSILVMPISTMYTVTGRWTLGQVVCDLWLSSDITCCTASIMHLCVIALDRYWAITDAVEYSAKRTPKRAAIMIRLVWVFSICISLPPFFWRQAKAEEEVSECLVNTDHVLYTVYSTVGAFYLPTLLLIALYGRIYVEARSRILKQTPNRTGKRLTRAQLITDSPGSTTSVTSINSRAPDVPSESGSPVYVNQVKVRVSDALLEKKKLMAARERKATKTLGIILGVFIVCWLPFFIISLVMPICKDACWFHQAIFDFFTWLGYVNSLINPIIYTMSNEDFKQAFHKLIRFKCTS

By Ki is commonly meant a dissociation constant, usually derived from enzyme kinetics or from competition with a known ligand. For `CN1CCC(c2c[nH]c3ccc(NC(=O)CCCCCCCCCCCCCC(=O)Nc4ccc5[nH]cc(C6CCN(C)CC6)c5c4)cc23)CC1`, the Ki in assay [1] was 2.3 nM; in assay [2], 0.58 nM; in assay [3] it was above 10000 nM.

Compound `CNS(=O)(=O)Cc1ccc2[nH]cc(CCN(C)C)c2c1` gave a Ki in assay [3] of 234 nM.

Take `CN1CCC(c2c[nH]c3ccc(NC(=O)CCCC(=O)Nc4ccc5[nH]cc(C6CCN(C)CC6)c5c4)cc23)CC1`: the figures for the Ki in assay [1], in assay [2] and in assay [3] were 0.95 nM, 0.76 nM and above 10000 nM, respectively.

Turning to `O=C(Nc1ccc2[nH]cc(C3CCN(CCN4CCC(c5c[nH]c6ccc(NC(=O)c7ccc(F)cc7)cc56)CC4)CC3)c2c1)c1ccc(F)cc1`, the Ki in assay [1] was 219 nM; in assay [2] it was above 10000 nM; in assay [3] it was above 10000 nM.

Consider `O=C(Nc1ccc2[nH]cc(C3CCN(Cc4cccc(CN5CCC(c6c[nH]c7ccc(NC(=O)c8ccc(F)cc8)cc67)CC5)c4)CC3)c2c1)c1ccc(F)cc1`, for which the Ki was 151 nM in assay [1], 453 nM in assay [2] and above 1000 nM in assay [3].

As to `CN1CCC(c2c[nH]c3ccc(N)cc23)CC1`, the Ki in assay [1] was 39.6 nM; in assay [2] it was 353 nM; in assay [3], above 10000 nM.

For the compound `CN1CCC(c2c[nH]c3ccc(NC(=O)CCCCCCCCC(=O)Nc4ccc5[nH]cc(C6CCN(C)CC6)c5c4)cc23)CC1`, the figures for the Ki in assay [1], in assay [2] and in assay [3] were 0.95 nM, 0.79 nM and above 10000 nM, respectively.

Regarding `CN1CCC(c2c[nH]c3ccc(NC(=O)CCCCCCCCCCCC(=O)Nc4ccc5[nH]cc(C6CCN(C)CC6)c5c4)cc23)CC1`, the figures for the Ki in assay [1], in assay [2] and in assay [3] were 1.4 nM, 0.1 nM and above 10000 nM, respectively.

The term IC50 denotes the concentration needed to halve the response being measured. In the case of `NC(=O)c1ccc2[nH]cc(C3=CCC(NCCCCCCCNC4CC=C(c5c[nH]c6ccc(C(N)=O)cc56)CC4)CC3)c2c1` (centres undefined), the values for the IC50 in assay [4] and in assay [5] were 1.83 nM and 0.05 nM, respectively.

On to `O=C(Nc1ccc2[nH]cc(C3CCN(CCCCCCCCCN4CCC(c5c[nH]c6ccc(NC(=O)c7ccc(F)cc7)cc56)CC4)CC3)c2c1)c1ccc(F)cc1`, for which the Ki in assay [1] was 1 nM; in assay [2] it was 126 nM; in assay [3], above 10000 nM.

Take `O=C(Nc1ccc2[nH]cc(C3CCN(CCCCCCCCCCCN4CCC(c5c[nH]c6ccc(NC(=O)c7ccc(F)cc7)cc56)CC4)CC3)c2c1)c1ccc(F)cc1`: the figures for the Ki in assay [1], in assay [2] and in assay [3] were 13 nM, 126 nM and above 10000 nM, respectively.

For `O=C(Nc1ccc2[nH]cc(C3CCN(CCCCCCCCCCN4CCC(c5c[nH]c6ccc(NC(=O)c7ccc(F)cc7)cc56)CC4)CC3)c2c1)c1ccc(F)cc1`, the Ki is 13 nM in assay [1], 38 nM in assay [2] and above 10000 nM in assay [3].

In the case of `O=C(Nc1ccc2[nH]cc(C3CCN(CCCCCCCCCCCCN4CCC(c5c[nH]c6ccc(NC(=O)c7ccc(F)cc7)cc56)CC4)CC3)c2c1)c1ccc(F)cc1`, the Ki in assay [1] is 13 nM; in assay [2] it was above 10000 nM; in assay [3] it was above 10000 nM.

Regarding `O=C(Nc1ccc2[nH]cc(C3CCN(CCCN4CCC(c5c[nH]c6ccc(NC(=O)c7ccc(F)cc7)cc56)CC4)CC3)c2c1)c1ccc(F)cc1`, the Ki in assay [1] was 79 nM; in assay [2], above 10000 nM; in assay [3], above 10000 nM.

For the compound `O=C(O)CCCCCCCCCN1CCC(c2c[nH]c3ccc(NC(=O)c4ccc(F)cc4)cc23)CC1`, the Ki in assay [1], in assay [2] and in assay [3] was above 1000 nM each time.

With `CN1CCC(c2c[nH]c3ccc(NC(=O)CC(=O)Nc4ccc5[nH]cc(C6CCN(C)CC6)c5c4)cc23)CC1`, the figures for the Ki in assay [1], in assay [2] and in assay [3] were 3.4 nM, 16 nM and above 10000 nM, respectively.

Regarding `O=C(Nc1ccc2[nH]cc(C3CCN(CCN4CCCCC4)CC3)c2c1)c1ccc(F)cc1`, the Ki in assay [1], in assay [2] and in assay [3] was above 1000 nM in each case.

With `O=C(Nc1ccc2[nH]cc(C3CCN(CCCCCCN4CCC(c5c[nH]c6ccc(NC(=O)c7ccc(F)cc7)cc56)CC4)CC3)c2c1)c1ccc(F)cc1`, the figures for the Ki in assay [1], in assay [2] and in assay [3] were 0.6 nM, 100 nM and above 10000 nM, respectively.

In turn, `NCCc1c[nH]c2ccc(O)cc12` [SEROTONIN] came in with a Ki in assay [3] of 35 nM.

As to `CCCCCCCCN1CCC(c2c[nH]c3ccc(NC(=O)c4ccc(F)cc4)cc23)CC1`, the Ki is above 1000 nM in assay [1], above 1000 nM in assay [2] and above 10000 nM in assay [3].

As for `O=C(Nc1ccc2[nH]cc(C3CCN(CC(N4CCC(c5c[nH]c6ccc(NC(=O)c7ccc(F)cc7)cc56)CC4)C(F)(F)F)CC3)c2c1)c1ccc(F)cc1` (centres undefined), the Ki in assay [1] is above 1000 nM; in assay [2], above 1000 nM; in assay [3], 24 nM.

In turn, `CN1CCC(c2c[nH]c3ccc(NC(=O)c4ccc(F)cc4)cc23)CC1` had a Ki in assay [3] of 3 nM.

As for `O=C(Nc1ccc2[nH]cc(C3CCN(C/C=C/CN4CCC(c5c[nH]c6ccc(NC(=O)c7ccc(F)cc7)cc56)CC4)CC3)c2c1)c1ccc(F)cc1`, the Ki was 24 nM in assay [1], 103 nM in assay [2] and above 1000 nM in assay [3].

Turning to `CN1CCC(c2c[nH]c3ccc(NC(=O)CCCCCCCCCCCCC(=O)Nc4ccc5[nH]cc(C6CCN(C)CC6)c5c4)cc23)CC1`, the Activity in assay [6] amounted to 24%; in assay [7] it was 58%. The Ki is 1.7 nM in assay [1], 0.5 nM in assay [2] and above 10000 nM in assay [3].

Turning to `NC(=O)C(CN1CCC(c2c[nH]c3ccc(NC(=O)c4ccc(F)cc4)cc23)CC1)N1CCC(c2c[nH]c3ccc(NC(=O)c4ccc(F)cc4)cc23)CC1` (centres undefined), the Ki in assay [1] is above 1000 nM; in assay [2], above 1000 nM; in assay [3], 48 nM.

Take `CN1CCC(c2c[nH]c3ccc(NC(=O)CCCCCCCCCCCCCCC(=O)Nc4ccc5[nH]cc(C6CCN(C)CC6)c5c4)cc23)CC1`: the Ki in assay [1] was 11.3 nM; in assay [2], 0.81 nM; in assay [3] it was above 10000 nM.

`CN1CCC(c2c[nH]c3ccc(NC(=O)CCCCCCCCCC(=O)Nc4ccc5[nH]cc(C6CCN(C)CC6)c5c4)cc23)CC1`: the Ki in assay [1] was 0.9 nM; in assay [2] it was 1.3 nM; in assay [3], above 10000 nM.

For the compound `O=C(Nc1ccc2[nH]cc(C3CCN(CCOCCOCCN4CCC(c5c[nH]c6ccc(NC(=O)c7ccc(F)cc7)cc56)CC4)CC3)c2c1)c1ccc(F)cc1`, the Ki is 1.5 nM in assay [1], 18 nM in assay [2] and 27 nM in assay [3].

As to `O=C(Nc1ccc2[nH]cc(C3CCN(CCO)CC3)c2c1)c1ccc(F)cc1`, the Ki in assay [1] was above 1000 nM; in assay [2] it was above 1000 nM; in assay [3], 9 nM.

As to `O=C(Nc1ccc2[nH]cc(C3CCN(CCOCCOCCOCCN4CCC(c5c[nH]c6ccc(NC(=O)c7ccc(F)cc7)cc56)CC4)CC3)c2c1)c1ccc(F)cc1`, the Ki was found to be 3.9 nM in assay [1], 32 nM in assay [2] and 28 nM in assay [3].

With `O=C(Nc1ccc2[nH]cc(C3CCN(Cc4ccccc4)CC3)c2c1)c1ccc(F)cc1`, the Ki in assay [1] is above 1000 nM; in assay [2], above 1000 nM; in assay [3], 32 nM.

With `CN(C)CCCN1CCC(c2c[nH]c3ccc(NC(=O)c4ccc(F)cc4)cc23)CC1`, the values for the Ki in assay [1], in assay [2] and in assay [3] were above 1000 nM, above 1000 nM and 124 nM, respectively.

Consider `CN1CCC(c2c[nH]c3ccc(NC(=O)CCCCCCC(=O)Nc4ccc5[nH]cc(C6CCN(C)CC6)c5c4)cc23)CC1`, for which the Ki in assay [1] is 0.9 nM; in assay [2] it was 1.3 nM; in assay [3], above 10000 nM.
